Data as given in ChEMBL document CHEMBL1833913, “Structure-activity relationship study of pyridazine derivatives as glutamate transporter EAAT2 activators” (Bioorg Med Chem Lett, 2011).
The source made the active and inactive calls. The rule behind the calls is not given here.

How the values were obtained:
[1] = test system: Astrocyte; assay: Increase of EAAT2 expression in mouse primary astrocytes at 10 uM after 4 hrs by Western blot analysis relative to control; format: functional
How it was run: (§1)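 PA-EAAT2 cells (primary astrocyte line stably expressing EAAT2 mRNA) were incubated with compound at 10 μM for 4 h or 24 h. Cells were then harvested and EAAT2 protein measured by Western blot. Results are given as fold increase over DMSO control.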

[2] = test system: Astrocyte; assay: Increase of EAAT2 expression in mouse primary astrocytes at 10 uM after 24 hrs by Western blot analysis relative to control; format: functional; how it was run: as §1
[3] = test system: Astrocyte; assay: Increase of EAAT2 expression in mouse primary astrocytes at 10 uM after 24 hrs by Western blot analysis relative to GAPDH protein expression; format: functional
How it was run: (§2)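 PA-EAAT2 cells (primary astrocyte line stably expressing EAAT2 mRNA) were exposed for 24 h to a 6-point series (0.1, 0.3, 1.0, 5.0, 10.0, 30.0 μM). EAAT2 protein was measured by Western blot and normalised separately to β-actin or GAPDH. Fold increase and EC50 were derived from the dose-response. Values are means of four separate experiments.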

[4] = test system: Astrocyte; assay: Increase of EAAT2 expression in mouse primary astrocytes at 1 uM after 24 hrs by Western blot analysis relative to beta-actin protein expression; format: functional; how it was run: as §2
[5] = test system: Astrocyte; assay: Increase of EAAT2 expression in mouse primary astrocytes at 10 uM after 24 hrs by Western blot analysis relative to beta-actin protein expression; format: functional; how it was run: as §2
[6] = test system: Astrocyte; assay: Increase of EAAT2 expression in mouse primary astrocytes after 24 hrs by Western blot analysis relative to beta-actin protein expression; format: functional, cell-based; how it was run: as §2
[7] = test system: Astrocyte; assay: Increase of EAAT2 expression in mouse primary astrocytes at <5 uM after 24 hrs by Western blot analysis relative to control; format: functional
[8] = test system: Astrocyte; assay: Increase of EAAT2 expression in mouse primary astrocytes after 24 hrs by Western blot analysis relative to GAPDH protein expression; format: functional, cell-based; how it was run: as §2
[9] = test system: Astrocyte; assay: Increase of EAAT2 expression in mouse primary astrocytes at 1 uM after 24 hrs by Western blot analysis relative to GAPDH protein expression; format: functional; how it was run: as §2

| EC50 [6] | EC50 [8] | SMILES | fold change (FC) [1] | fold change (FC) [2] | fold change (FC) [3] | fold change (FC) [4] | fold change (FC) [5] | fold change (FC) [7] | fold change (FC) [9] |
| --- | --- | --- | --- | --- | --- | --- | --- | --- | --- |
| – | – | Cc1ccccc1CSc1ccc(-c2cccnc2)nn1 | 1.5 | inactive | – | – | – | – | – |
| – | – | Clc1ccc(CSc2ccc(-c3ccccn3)nn2)c(Cl)c1 | 1.8 | inactive | – | – | – | – | – |
| 2600 nM | 2400 nM | Cc1cccc(C)c1CSc1ccc(-c2ccccn2)nn1 | inactive | 6.5 | 6.4 | 2 | 6.5 | >6 | 2 |
| – | – | Clc1cccc(CSc2ccc(-c3ccccn3)nn2)c1Cl | inactive | 2.4 | – | – | – | – | – |
| 2400 nM | 2100 nM | Cc1cc(C)c(CSc2ccc(-c3ccccn3)nn2)c(C)c1 | 1.7 | 4.7 | 4.8 | 1.5 | 4.7 | – | 1.6 |
| 3300 nM | 3200 nM | Clc1ccccc1CSc1ccc(-c2ccccn2)nn1 | 2.1 | 4 | 4.5 | 1.1 | 4 | – | 1.6 |
| – | – | Cc1ccc(CSc2ccc(-c3ccccn3)nn2)cc1 | 2.1 | 2.6 | – | – | – | – | – |
| 2600 nM | 1800 nM | Cc1ccccc1CSc1ccc(-c2ccccn2)nn1 | 1.7 | 3.5 | 3.1 | 1 | 3.5 | – | 1 |
| – | – | Sc1ccc(-c2ccccn2)nn1 | inactive | 2 | – | – | – | – | – |
| – | – | Fc1cccc(Cl)c1CSc1ccc(-c2ccccn2)nn1 | inactive | 2 | – | – | – | – | – |
| – | – | c1ccc(CSc2ccc(-c3ccccn3)nn2)cc1 | 1.3 | 3 | – | – | – | – | – |
| – | – | Cc1ccccc1CNC(=O)c1ccc(-c2ccccn2)nn1 | inactive | 1.4 | – | – | – | – | – |
| – | – | Cc1cccc(CSc2ccc(-c3ccccn3)nn2)c1 | 2 | 2.8 | – | – | – | – | – |
| – | – | Cc1ccccc1CNc1ccc(-c2ccccn2)nn1 | 1.7 | 2.6 | – | – | – | – | – |
| 500 nM | 500 nM | Clc1cccc(Cl)c1CSc1ccc(-c2ccccn2)nn1 | 1.5 | 3.9 | 3.5 | 3 | 3.9 | – | 3.5 |
| – | – | Fc1cccc(F)c1CSc1ccc(-c2ccccn2)nn1 | 2.1 | 2.2 | – | – | – | – | – |
| – | – | Fc1cc(F)c(CSc2ccc(-c3ccccn3)nn2)c(F)c1 | 1.6 | 2.4 | – | – | – | – | – |
| 2600 nM | 2600 nM | Fc1ccc(CSc2ccc(-c3ccccn3)nn2)c(F)c1 | 2.4 | 3.8 | 3.7 | 1 | 3.8 | – | 1 |
| 2700 nM | 1800 nM | Cc1ccc(CSc2ccc(-c3ccccn3)nn2)c(C)c1 | 1.9 | 6.4 | 6 | 2 | 6.4 | >6 | 2.2 |
| – | – | Fc1ccc(Sc2ccc(-c3ccccn3)nn2)c(Cl)c1 | 1.3 | 2.5 | – | – | – | – | – |
| – | – | CCCNC(=O)c1ccc(-c2ccccn2)nn1 | inactive | 1.2 | – | – | – | – | – |
| – | – | Fc1cccc(Cl)c1CSc1ccc(-c2cccnc2)nn1 | inactive | 2.3 | – | – | – | – | – |
| – | – | Fc1ccc(COc2ccc(-c3ccccn3)nn2)c(F)c1 | inactive | 2.3 | – | – | – | – | – |
| – | – | Cc1ccccc1CSc1ccc(-c2ccccc2)nn1 | 1.1 | 2 | – | – | – | – | – |
| – | – | Cc1ccc(COc2ccc(-c3ccccn3)nn2)c(C)c1 | inactive | 2 | – | – | – | – | – |
| – | – | Fc1ccc(CSc2ccc(-c3ccccn3)nn2)cc1 | 2.5 | 2.6 | – | – | – | – | – |
| – | – | Clc1ccccc1CSc1ccc(-c2ccncc2)nn1 | 1.5 | 1.7 | – | – | – | – | – |
